Nine compounds from ChEMBL document CHEMBL1153915, “[18F]FEAC and [18F]FEDAC: Two novel positron emission tomography ligands for peripheral-type benzodiazepine receptor in the brain” (Bioorg Med Chem Lett, 2009) can be followed below.

Data set [1] relates to Striatum. As to the kind of experiment: Drug uptake in non-lesioned Sprague-Dawley rat striatum assessed as standardized uptake value. The format is ADME, tissue-based. The following applies: in vivo. The method in brief: (§1)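 Dynamic small-animal PET of [18F]-labelled ligand in neuroinflammatory rats (n = 4). Striatal time-activity curves are expressed as SUV = (radioactivity per cm3 tissue / injected radioactivity) × g body weight, as mean ± SD.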

Data set [2] deals with Striatum. Briefly: Drug uptake in kainic acid-lesioned Sprague-Dawley rat striatum assessed as standardized uptake value. Type of data set: ADME, tissue-based. The following applies: in vivo. The method in brief: as §1
Data set [3] is described as follows: Displacement of [11C]flumazenil from CBR receptor in rat brain membrane. The format is cell membranes. The method in brief: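 Competition against [11C]flumazenil binding in rat brain homogenate; Ki derived; mean ± SD from duplicate homogenates.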
The target of data set [4] is T1, Translocator protein (Rattus norvegicus, UniProt P16257). Briefly: Displacement of [11C]DAA1106 from PBR receptor in rat brain membrane. The format is cell membranes. A general note: In a radioligand displacement assay an active substance lowers the binding of a labelled ligand.
T1 sequence (P16257 whole entry, looked up): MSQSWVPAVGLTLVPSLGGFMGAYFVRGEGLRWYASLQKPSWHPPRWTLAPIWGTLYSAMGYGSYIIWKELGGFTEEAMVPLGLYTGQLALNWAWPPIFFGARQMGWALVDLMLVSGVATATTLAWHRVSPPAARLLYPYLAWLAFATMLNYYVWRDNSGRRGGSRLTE
Data set [5] can be described thus: Distribution coefficient, log D in octanol/phosphate buffer at pH 7.4 by shaking flask method. Type of data set: physicochemical.
The test system of data set [6] is Striatum. Briefly: Ratio of drug uptake in kainic acid-lesioned to non-lesioned Sprague-Dawley rat striatum after 10 to 20 mins. Type of data set: ADME, tissue-based. The following applies: in vivo. The method in brief:
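From small-animal PET time-activity curves in neuroinflammatory rats (n = 4), the radioactivity in the lesioned striatum is divided by that in the non-lesioned striatum over the scan, and the maximum ratio is taken.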

For data set [7], the target named is T1, Translocator protein. As to the kind of experiment: Displacement of [11C]PK11195 from PBR receptor in rat brain membrane. Type of data set: cell membranes.

The structures appear in SMILES notation. Where only a bound is given, the exact number is not on record here.

Take `COc1ccc(OCC[18F])c(CN(C(C)=O)c2cc(F)ccc2Oc2ccccc2)c1`: the SUV in data set [1] came out at 1.3; in data set [2] it was 1.5.

Broadly, the Ki is a measure of affinity in units of concentration, obtained from inhibition or displacement. The term logD denotes lipophilicity at a set pH, counting ionised and neutral species. A low value points to a more hydrophilic compound. Take `COc1ccc(OCCF)c(CN(C(C)=O)c2cc(F)ccc2Oc2ccccc2)c1`: the figures for the Ki in data set [3] and in data set [4] were greater than 1000 nM and 0.08 nM, respectively. In data set [5], the log distribution coefficient (logD) stood at 3.8.

On to `CN(Cc1ccccc1)C(=O)Cn1c(=O)n(CC[18F])c2cnc(-c3ccccc3)nc21`, for which the SUV in data set [1] was 0.9; in data set [2], 1.6. The Ratio in data set [6] stood at 2.5.

`CCC(C)N(C)C(=O)c1cc2ccccc2c(-c2ccccc2Cl)n1` (stereo not given) [PK-11195] showed a Ki in data set [3] greater than 8400 nM. The compound also had a logD in data set [5] of 3.7.

On to `CCN(Cc1ccccc1)C(=O)Cn1c(=O)n(CCF)c2cnc(-c3ccccc3)nc21`, for which the figures for the Ki in data set [3] and in data set [7] were greater than 8400 nM and 0.49 nM, respectively. The compound further returned a logD in data set [5] of 3.6.

Regarding `CCN(Cc1ccccc1)C(=O)Cn1c(=O)n(C)c2cnc(-c3ccccc3)nc21`, the inhibitory constant (Ki) is greater than 8400 nM in data set [3] and 0.2 nM in data set [7]. This compound showed a pH-dependent lipophilicity (logD) in data set [5] of 3.3.

Consider `CCN(Cc1ccccc1)C(=O)Cn1c(=O)n(CC[18F])c2cnc(-c3ccccc3)nc21`, for which the SUV was 0.8 in data set [1] and 1.2 in data set [2]. Besides, the Ratio in data set [6] came to 2.5.

In the case of `Cn1c(=O)n(CC(=O)N(CCF)Cc2ccccc2)c2nc(-c3ccccc3)ncc21`, the inhibition constant (Ki) is greater than 8400 nM in data set [3] and 0.51 nM in data set [7]. In data set [5], this compound showed a log distribution coefficient (logD) of 3.1.

In the case of `CN(Cc1ccccc1)C(=O)Cn1c(=O)n(CCF)c2cnc(-c3ccccc3)nc21`, the inhibition constant Ki in data set [3] was found to be 8400 nM; in data set [7], 1.34 nM. This compound had a logD in data set [5] of 3.2.
